Results taken from ChEMBL document CHEMBL1138485, “Discovery of inducible nitric oxide synthase (iNOS) inhibitor development candidate KD7332, part 1: Identification of a novel, potent, and selective series of quinolinone iNOS dimerization inhibitors that are orally active in rodent pain models” (J Med Chem, 2009).

How the values were obtained:
[1] = Tmax in mouse at 10 mg/kg, po; type: ADME, organism-based; parameters: dose 10 mg/kg, route oral; settings: in vivo
[2] = biological target: Nitric oxide synthase, inducible (Homo sapiens, UniProt P35228); experiment: Inhibition of human iNOS expressed in HEK293 cells assessed as NO production by transient transfection assay; type: cell-based
Chain of Nitric oxide synthase, inducible (P35228 whole entry): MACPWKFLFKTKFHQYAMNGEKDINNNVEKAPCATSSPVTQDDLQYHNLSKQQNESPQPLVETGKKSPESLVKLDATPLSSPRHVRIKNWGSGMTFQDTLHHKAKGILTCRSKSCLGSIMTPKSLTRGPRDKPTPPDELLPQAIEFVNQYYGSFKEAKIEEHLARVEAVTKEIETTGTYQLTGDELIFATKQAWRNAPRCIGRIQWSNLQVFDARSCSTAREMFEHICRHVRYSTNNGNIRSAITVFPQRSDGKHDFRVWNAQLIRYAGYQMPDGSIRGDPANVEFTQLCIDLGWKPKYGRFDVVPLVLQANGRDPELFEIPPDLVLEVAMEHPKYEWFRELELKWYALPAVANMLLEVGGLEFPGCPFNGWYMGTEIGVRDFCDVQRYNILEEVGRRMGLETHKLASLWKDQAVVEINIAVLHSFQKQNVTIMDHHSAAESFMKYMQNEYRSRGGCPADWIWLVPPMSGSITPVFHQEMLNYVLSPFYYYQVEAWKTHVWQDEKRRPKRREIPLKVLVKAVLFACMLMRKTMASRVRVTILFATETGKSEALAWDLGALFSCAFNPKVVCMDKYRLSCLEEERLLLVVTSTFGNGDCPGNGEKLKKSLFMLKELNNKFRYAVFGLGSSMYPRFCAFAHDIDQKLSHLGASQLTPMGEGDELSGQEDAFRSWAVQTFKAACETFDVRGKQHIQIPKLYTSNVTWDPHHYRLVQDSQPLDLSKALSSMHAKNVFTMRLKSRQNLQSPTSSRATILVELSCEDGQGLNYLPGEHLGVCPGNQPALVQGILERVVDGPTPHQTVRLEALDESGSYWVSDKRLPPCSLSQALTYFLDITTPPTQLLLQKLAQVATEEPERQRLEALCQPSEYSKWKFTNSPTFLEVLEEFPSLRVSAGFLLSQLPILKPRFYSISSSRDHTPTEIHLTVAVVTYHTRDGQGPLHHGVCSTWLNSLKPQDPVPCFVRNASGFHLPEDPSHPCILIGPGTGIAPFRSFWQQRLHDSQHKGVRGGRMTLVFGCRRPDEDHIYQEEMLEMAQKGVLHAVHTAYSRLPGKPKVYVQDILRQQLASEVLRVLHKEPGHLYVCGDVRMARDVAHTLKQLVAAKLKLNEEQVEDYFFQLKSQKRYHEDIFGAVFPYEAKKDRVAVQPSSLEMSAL
Outline: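 HEK293 cells grown to ~70% confluence in DMEM/10% FBS with pen/strep. Cells transiently transfected with 10 µg human or murine iNOS plasmid (Fugene 6), 4 h at 37 °C, 10% CO2. Trypsinized, plated at 5 × 10⁵ cells/mL and dosed at once; 1400W 100 µM final as positive control. After 18 h, NO read as DAN fluorescence (10 µg/mL, 20 min RT, then NaOH). EC50 from 3 runs, 10-point curves, n = 8/point.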

[3] = Cmax in mouse at 10 mg/kg, po; type: ADME, organism-based; parameters: dose 10 mg/kg, route oral; settings: in vivo
[4] = biological target: Cytochrome P450 2D6 (Homo sapiens, UniProt P10635); experiment: Inhibition of CYP2D6; type: ADME
Chain of Cytochrome P450 2D6 (P10635 whole entry): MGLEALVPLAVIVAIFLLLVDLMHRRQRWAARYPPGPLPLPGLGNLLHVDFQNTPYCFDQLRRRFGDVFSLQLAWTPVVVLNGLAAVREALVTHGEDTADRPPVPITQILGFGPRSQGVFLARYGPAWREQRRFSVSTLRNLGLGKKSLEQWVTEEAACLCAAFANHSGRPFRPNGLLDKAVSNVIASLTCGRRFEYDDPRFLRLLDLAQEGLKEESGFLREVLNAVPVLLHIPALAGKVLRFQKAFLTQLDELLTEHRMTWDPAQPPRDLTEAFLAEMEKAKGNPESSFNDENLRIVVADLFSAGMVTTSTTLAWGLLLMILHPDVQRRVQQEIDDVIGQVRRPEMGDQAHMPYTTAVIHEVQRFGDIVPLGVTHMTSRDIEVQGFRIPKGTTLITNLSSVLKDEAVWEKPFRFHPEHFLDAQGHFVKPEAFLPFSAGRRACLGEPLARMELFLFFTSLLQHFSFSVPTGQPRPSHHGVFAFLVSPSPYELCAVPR

[5] = AUC in mouse at 10 mg/kg, po; type: ADME, organism-based; parameters: dose 10 mg/kg, route oral; settings: plasma
[6] = Half life in mouse at 10 mg/kg, po; type: ADME, organism-based; parameters: dose 10 mg/kg, route oral; settings: in vivo
[7] = tested on: Mus musculus; experiment: Volume of distribution in mouse at 10 mg/kg, po; type: ADME, organism-based; parameters: dose 10 mg/kg, route oral; settings: in vivo
[8] = biological target: T1, CYP1A2 (Homo sapiens, UniProt P05177); experiment: Inhibition of CYP1A2 at 100 uM; type: ADME
T1 sequence (P05177 whole entry): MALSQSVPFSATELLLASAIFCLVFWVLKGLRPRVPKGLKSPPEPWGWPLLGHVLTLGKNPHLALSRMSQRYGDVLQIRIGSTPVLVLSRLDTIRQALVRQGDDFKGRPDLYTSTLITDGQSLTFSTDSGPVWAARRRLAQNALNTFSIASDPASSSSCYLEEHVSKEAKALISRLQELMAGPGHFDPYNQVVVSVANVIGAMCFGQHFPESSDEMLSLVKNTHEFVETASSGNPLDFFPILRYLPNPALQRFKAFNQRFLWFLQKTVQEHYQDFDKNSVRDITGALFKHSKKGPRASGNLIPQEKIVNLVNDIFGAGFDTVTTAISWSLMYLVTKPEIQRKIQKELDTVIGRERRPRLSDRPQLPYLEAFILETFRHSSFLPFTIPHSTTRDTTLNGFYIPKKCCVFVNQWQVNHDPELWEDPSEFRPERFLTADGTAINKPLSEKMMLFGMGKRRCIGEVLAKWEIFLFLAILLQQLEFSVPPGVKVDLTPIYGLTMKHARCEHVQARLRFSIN

[9] = biological target: Nitric oxide synthase 1 (Homo sapiens, UniProt P29475); experiment: Inhibition of human nNOS expressed in HEK293 cells assessed as NO production by transient transfection assay; type: cell-based
Chain of Nitric oxide synthase 1 (P29475 whole entry): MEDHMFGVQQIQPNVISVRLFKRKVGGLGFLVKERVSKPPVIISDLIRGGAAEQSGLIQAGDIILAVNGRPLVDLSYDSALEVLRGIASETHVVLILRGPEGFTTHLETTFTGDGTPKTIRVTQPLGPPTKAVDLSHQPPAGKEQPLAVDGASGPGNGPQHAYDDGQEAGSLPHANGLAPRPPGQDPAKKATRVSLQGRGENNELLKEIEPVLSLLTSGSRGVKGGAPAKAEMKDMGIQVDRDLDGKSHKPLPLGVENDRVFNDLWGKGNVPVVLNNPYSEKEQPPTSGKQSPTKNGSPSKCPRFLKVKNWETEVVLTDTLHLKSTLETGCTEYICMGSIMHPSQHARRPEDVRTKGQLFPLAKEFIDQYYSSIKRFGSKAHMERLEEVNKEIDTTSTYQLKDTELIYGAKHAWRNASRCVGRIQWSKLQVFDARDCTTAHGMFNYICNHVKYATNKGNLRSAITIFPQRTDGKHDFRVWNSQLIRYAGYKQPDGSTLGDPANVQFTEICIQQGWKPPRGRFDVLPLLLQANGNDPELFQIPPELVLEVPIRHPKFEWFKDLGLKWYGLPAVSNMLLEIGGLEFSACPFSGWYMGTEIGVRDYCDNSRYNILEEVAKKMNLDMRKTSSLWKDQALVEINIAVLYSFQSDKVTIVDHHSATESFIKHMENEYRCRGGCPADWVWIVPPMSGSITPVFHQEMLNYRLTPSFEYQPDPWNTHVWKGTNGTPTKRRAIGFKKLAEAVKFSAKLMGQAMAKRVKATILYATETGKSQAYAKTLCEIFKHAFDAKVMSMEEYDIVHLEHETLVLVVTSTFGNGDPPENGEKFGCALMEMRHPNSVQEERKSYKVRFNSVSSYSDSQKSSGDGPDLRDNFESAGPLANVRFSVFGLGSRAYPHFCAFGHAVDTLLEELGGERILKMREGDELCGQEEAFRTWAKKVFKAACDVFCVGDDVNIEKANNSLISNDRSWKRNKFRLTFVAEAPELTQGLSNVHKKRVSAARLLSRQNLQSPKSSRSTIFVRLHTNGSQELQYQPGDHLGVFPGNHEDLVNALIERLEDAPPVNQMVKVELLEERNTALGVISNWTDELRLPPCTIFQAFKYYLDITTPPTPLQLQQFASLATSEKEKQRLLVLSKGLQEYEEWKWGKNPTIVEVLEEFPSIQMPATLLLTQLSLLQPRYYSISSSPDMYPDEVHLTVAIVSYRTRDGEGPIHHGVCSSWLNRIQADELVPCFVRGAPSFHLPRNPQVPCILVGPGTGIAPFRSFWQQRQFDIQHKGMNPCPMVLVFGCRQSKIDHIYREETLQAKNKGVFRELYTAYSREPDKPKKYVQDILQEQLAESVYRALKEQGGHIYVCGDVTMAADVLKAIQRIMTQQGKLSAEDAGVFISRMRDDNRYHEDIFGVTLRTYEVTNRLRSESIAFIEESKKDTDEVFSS

[10] = Plasma clearance in mouse at 10 mg/kg, po; type: ADME, organism-based; parameters: dose 10 mg/kg, route oral
[11] = biological target: T2, Cytochrome P450 1A2 (Homo sapiens, UniProt P05177); experiment: Inhibition of CYP1A2; type: ADME
T2 sequence (P05177 whole entry): T1 sequence (P05177 whole entry)

[12] = biological target: Cytochrome P450 2C9 (Homo sapiens, UniProt P11712); experiment: Inhibition of CYP2C9; type: ADME
Chain of Cytochrome P450 2C9 (P11712 whole entry): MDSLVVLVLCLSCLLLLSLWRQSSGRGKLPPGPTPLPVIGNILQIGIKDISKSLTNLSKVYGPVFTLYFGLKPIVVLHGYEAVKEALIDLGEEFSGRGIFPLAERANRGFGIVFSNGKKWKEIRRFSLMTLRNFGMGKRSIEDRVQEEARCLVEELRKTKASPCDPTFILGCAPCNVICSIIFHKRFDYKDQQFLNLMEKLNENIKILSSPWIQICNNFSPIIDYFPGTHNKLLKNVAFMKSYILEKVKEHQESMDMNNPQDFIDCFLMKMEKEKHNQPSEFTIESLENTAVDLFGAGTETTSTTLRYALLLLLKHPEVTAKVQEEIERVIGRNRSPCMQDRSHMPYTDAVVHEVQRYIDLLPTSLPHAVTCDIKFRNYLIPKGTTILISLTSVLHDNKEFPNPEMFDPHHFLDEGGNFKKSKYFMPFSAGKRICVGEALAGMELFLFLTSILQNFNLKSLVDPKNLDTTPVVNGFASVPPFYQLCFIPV

[13] = biological target: CYP2D6 (Homo sapiens, UniProt P10635); experiment: Inhibition of CYP2D6 at 100 uM; type: ADME
Chain of CYP2D6 (P10635 whole entry): as the sequence (P10635 whole entry) above

[14] = tested on: Mus musculus; experiment: Reduction of plasma nitrate level in LPS-challenged po dosed BALB/c mouse; type: functional
Outline: (§1)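 Male Balb/c mice were dosed by oral gavage (90% PEG/5% Tween 80/5% PVP + 90% CMC (0.5% w/v)) at t = 0 h, 30 mg/kg for single-dose lines. LPS 10 mg/kg ip in 0.9% NaCl followed immediately. At 6 h, EDTA plasma was taken for nitrate and drug levels. Nitrate reduction is relative to vehicle; ED50 came from full oral dose-response.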

[15] = tested on: Mus musculus; experiment: Antinociceptive activity against formalin-induced phase 2 pain in mouse paw assessed as pain behavior at 100 mg/kg, po pretreated 30 mins before formalin challenge relative to control; type: functional
Outline: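 Mice were dosed 100 mg/kg po (PEG/Tween 80/PVP + CMC vehicle) 30 min before 20 µL formalin into the left hind paw. Phase II pain-behavior duration was timed 25–45 min post-injection by a single observer. Results are mean ± SE, n = 5–6 mice, compared to vehicle by one-way ANOVA with post hoc tests.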

[16] = tested on: Mus musculus; experiment: Antinociceptive activity against acetone-induced chronic constriction injury in mouse paw assessed as duration of pain behavior at 100 mg/kg, po pretreated 30 mins before formalin challenge relative to control; type: functional; settings: in the assay text read “acetone testing” for “formalin challenge”
Outline: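 Mice underwent chronic constriction injury surgery (Bennett and Xie) and recovered 1–2 weeks. After 100 mg/kg po dosing 30 min before testing and 1 h acclimation on a wire mesh platform, 100 µL acetone was applied to the injured plantar hindpaw. Flinching, licking and biting were recorded for 1 min, with reduction relative to vehicle.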

[17] = tested on: Mus musculus; experiment: Reduction of plasma nitrate level in LPS-challenged BALB/c mouse at 30 mg/kg, po; type: functional; parameters: scale not given: the % may be the effect or the level left; outline: as §1
[18] = biological target: Voltage-gated inwardly rectifying potassium channel KCNH2 (Homo sapiens, UniProt Q12809); experiment: Activity at human ERG by patch clamp assay
Chain of Voltage-gated inwardly rectifying potassium channel KCNH2 (Q12809 whole entry): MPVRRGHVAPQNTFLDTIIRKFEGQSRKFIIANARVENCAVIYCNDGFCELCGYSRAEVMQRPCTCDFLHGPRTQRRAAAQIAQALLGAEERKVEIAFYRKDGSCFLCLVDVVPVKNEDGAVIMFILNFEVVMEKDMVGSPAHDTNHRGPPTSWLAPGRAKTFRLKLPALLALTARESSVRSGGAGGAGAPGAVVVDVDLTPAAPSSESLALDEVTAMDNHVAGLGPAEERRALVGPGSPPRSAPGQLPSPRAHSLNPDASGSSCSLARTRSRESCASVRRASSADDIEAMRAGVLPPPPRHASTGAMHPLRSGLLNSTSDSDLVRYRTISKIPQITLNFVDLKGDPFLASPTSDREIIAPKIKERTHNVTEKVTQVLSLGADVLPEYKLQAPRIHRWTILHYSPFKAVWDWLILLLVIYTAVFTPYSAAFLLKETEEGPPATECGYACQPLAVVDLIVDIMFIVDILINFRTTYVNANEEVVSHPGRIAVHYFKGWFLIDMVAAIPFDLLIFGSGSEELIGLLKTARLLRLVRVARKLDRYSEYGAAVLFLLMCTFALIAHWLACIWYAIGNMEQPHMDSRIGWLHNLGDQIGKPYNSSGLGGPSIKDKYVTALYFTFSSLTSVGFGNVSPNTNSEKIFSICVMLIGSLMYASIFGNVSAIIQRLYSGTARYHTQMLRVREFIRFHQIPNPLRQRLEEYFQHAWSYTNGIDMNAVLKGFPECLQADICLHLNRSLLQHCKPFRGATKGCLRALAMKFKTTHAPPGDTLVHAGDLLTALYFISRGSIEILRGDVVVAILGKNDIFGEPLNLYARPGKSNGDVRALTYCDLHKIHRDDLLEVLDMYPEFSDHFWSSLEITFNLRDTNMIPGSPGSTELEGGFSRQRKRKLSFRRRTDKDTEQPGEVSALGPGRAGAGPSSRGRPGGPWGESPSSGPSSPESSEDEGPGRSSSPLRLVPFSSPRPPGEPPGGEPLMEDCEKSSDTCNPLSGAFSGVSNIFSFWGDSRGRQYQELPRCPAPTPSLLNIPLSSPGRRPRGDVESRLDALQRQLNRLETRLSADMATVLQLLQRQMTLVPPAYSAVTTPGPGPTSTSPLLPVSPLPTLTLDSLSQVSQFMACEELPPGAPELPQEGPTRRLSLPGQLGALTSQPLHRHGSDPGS

Row | SMILES | inhibition at 100 µM [8] [%] | inhibition at 100 µM [13] [%] | Tmax [1] [min] | EC50 [2] [µM] | Cmax [3] [nM] | EC50 [4] [µM] | AUC [5] [ng·h/mL] | half-life [6] [min] | Vdss [7] [L/kg] | EC50 [9] [µM] | CL/F [10] [mL/min/kg] | EC50 [11] [µM] | EC50 [12] [µM] | ED50 [14] [mg/kg] | Activity [15] [%] | Activity [16] [%] | Activity [17] [%] | EC50 [18] [µM]
1 | Cc1ncsc1C(=O)N(Cc1cc(=O)[nH]c2c(F)c(F)ccc12)c1cccc(Cl)c1 |  | < 50 |  | 0.002 |  | > 100 |  |  |  | 0.12 |  | 52 | 22 | 13 |  |  | 62 | 
2 | CC(C)C(=O)N(Cc1cc(=O)[nH]c2c(F)cccc12)c1cccc(Cl)c1 | < 50 | < 50 |  | 0.16 |  | > 100 |  |  |  | 2.9 |  | > 100 |  |  |  |  | 6 | 
3 | CC1=C(C(=O)N(Cc2cc(=O)[nH]c3c(F)c(F)ccc23)c2cccc(Cl)c2)CNCC1 | < 50 | < 50 |  | 0.011 |  | > 100 |  |  |  | 0.29 |  | > 100 |  | 16 |  |  | 95 | 
4 | Cn1cncc1C(=O)N(Cc1cc(=O)[nH]c2c(F)c(F)ccc12)c1cccc(Cl)c1 |  |  | 15 | 0.003 | 2200 | 21 | 520 | 66 | 1.1 | 0.07 | > 100 | 95 | 25 | 5 | 65 |  | 95 | 8

More lines, main results first:

Row | inhibition at 100 µM [8] [%] | inhibition at 100 µM [13] [%] | SMILES | Tmax [1] [min] | EC50 [2] [µM] | Cmax [3] [nM] | EC50 [4] [µM] | AUC [5] [ng·h/mL] | half-life [6] [min] | Vdss [7] [L/kg] | EC50 [9] [µM] | CL/F [10] [mL/min/kg] | EC50 [11] [µM] | EC50 [12] [µM] | ED50 [14] [mg/kg] | Activity [15] [%] | Activity [16] [%] | Activity [17] [%] | EC50 [18] [µM]
5 | < 50 | < 50 | Cc1ncsc1C(=O)N(Cc1cc(=O)[nH]c2c(F)cccc12)c1cccc(Cl)c1 | 30 | 0.011 | 1400 | > 100 | 450 | 54 | 1.6 | 2.3 | > 100 | > 100 | 33 | 10 | 40 | 45 | 90 | 
6 | < 50 | < 50 | Cc1ncsc1C(=O)N(Cc1c[n+]([O-])cc2c(F)c(F)ccc12)c1cccc(Cl)c1 |  | 0.019 |  | > 100 |  |  |  | 3.2 |  | > 100 | 55 |  |  |  | 10 | 
